An excerpt weighted towards active compounds, which were near 2.4% of everything screened.
A3G deaminase: blocks human APOBEC3G single-stranded DNA deamination. recombinant A3G, ssDNA deamination FAM/TAMRA fluorescence. inhibition, % at 20 µM. actives 0.28% (n = 330,000);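 active means inhibition of at least 40% at 20 µM, with no more than 30% in the related APOBEC3A deaminase screen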
HKDC1 inhibitor: HKDC1 (human) hexokinase inhibition. Q2TB90. inhibition, % at 20 µM. actives 0.16% (n = 340,000). recombinant HKDC1, G6PDH/diaphorase resazurin coupled fluorescence;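 active means inhibition above about 35% when tested at 20 µM, limit read from the data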
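Test system: recombinant HKDC1 (HK5) hexokinase enzyme, produced in-house / Doses: 20 µM test compound, 1% DMSO / Timing: 90 min, room temperature / Detection: G6PDH/diaphorase-coupled fluorescence, 1 mM NADP, 100 µM resazurin, 525/613 nm / Control set: DMSO wells with and without enzyme mix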
PfM18AAP inh-1: blocks P. falciparum M18 aspartyl aminopeptidase; inhibition, % at 7.35 µM; AID 1822; actives 1.2% (n = 290,000); recombinant PfM18AAP, H-Glu-NHMec fluorogenic cleavage;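 active means inhibition above the campaign mean inhibition over all tested compounds plus 3 SD, cut at about 28% in these data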
APOBEC3A inh: inhibitors of human APOBEC3A DNA deaminase | P31941 | actives 0.41% (n = 330,000) | recombinant A3A, FAM/TAMRA ssDNA deamination fluorescence | inhibition, % at 20 µM;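 active means at least 40% inhibition at 20 µM here, with at most 30% in a related deaminase screen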
UBC9 SUMO inh: SUMOylation inhibition | P63279 | HTRF SUMOylation assay, SAE1/SAE2 + UBC9, in vitro | inhibition, % at 35 µM | actives 0.36% (n = 290,000); in the data active means inhibition above about 50%, passing the limit was not always enough
PfG6PD inh: PfG6PD (Plasmodium falciparum) enzyme inhibition | PfGluPho enzyme, NADPH resazurin-diaphorase fluorescence | inhibition, % at 20 µM | actives 0.78% (n = 350,000);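 active means inhibition reaching at least a set limit at 20 µM in the primary screen, cut at about 59% in these data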
PfM18AAP inh-2: PfM18AAP inhibition, confirmation. shares compounds with PfM18AAP inh-1. recombinant PfM18AAP, H-Glu-NHMec fluorogenic cleavage. inhibition, % at 7.35 µM. actives 28% (n = 2,400). AID 2170;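 active means mean inhibition over replicate wells above the hit cutoff set for the earlier primary screen, cut at about 29% in these data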
CTSL1 counter: Cathepsin L (human) inhibition, confirmation; shares compounds with PfM18AAP inh-1; 2,400 tested, under 10 active; purified cathepsin L1, Z-Leu-Arg-MCA fluorescence; inhibition, % at 5.96 µM;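 active means average inhibition across replicates above the hit cutoff set in the earlier primary screen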
Large screens that a line does not name were inactive (follow-up assays come after a bar, where shown).

O=C1Nc2ccccc2/C1=N\N=C\c1ccc(O)c(O)c1	PfM18AAP inh-1 48.3 | PfM18AAP inh-2 47.3 | CTSL1 counter inactive
N#CCc1ccc(Oc2ccc([N+](=O)[O-])cn2)cc1	none
Cc1cccc(C(=O)NNC(=O)c2ccco2)c1O	PfM18AAP inh-1 32 | PfM18AAP inh-2 inactive | CTSL1 counter inactive
O=C(CCc1nnc(C2(c3ccc(Cl)cc3)CCC2)o1)N1CCCC1	none
CC(=O)c1ccc(N2CCN(C(=O)c3ccc4[nH]c(C)c(C)c4c3)CC2)cc1	none (no result: PfM18AAP inh-1, UBC9 SUMO inh)
O=C(O)c1ccc(N/N=C2/CCCc3ccccc32)cc1	PfM18AAP inh-1 34.4 | PfM18AAP inh-2 inactive | CTSL1 counter inactive
O=C(CSc1ccc2ccccc2c1)Nn1cnnc1	PfM18AAP inh-1 65.2 | PfM18AAP inh-2 50.7 | CTSL1 counter inactive
C[C@@H]1CCCCO[C@H](CN(C)C(=O)c2ccccc2)[C@@H](C)CN([C@H](C)CO)C(=O)c2cc(NC(=O)NC3CCCCC3)ccc2O1	none (no result: A3G deaminase, HKDC1 inhibitor, PfM18AAP inh-1, APOBEC3A inh, UBC9 SUMO inh)
CCc1c(O)c(-c2ccccc2)c(=O)n(-c2ccccn2)c1-c1ccccc1	PfM18AAP inh-1 39.2 | PfM18AAP inh-2 inactive | CTSL1 counter inactive
Cc1cc(C)cc(N(C(=O)c2cccs2)C2C=CS(=O)(=O)C2)c1 (stereo not given)	none
O=C(Cc1ccc2c(c1)OCCO2)c1c(O)cc(O)cc1O	PfM18AAP inh-1 38.7 | PfM18AAP inh-2 inactive | CTSL1 counter inactive
CCOC(=O)c1sc(=S)n(-c2ccccc2)c1N	none
C(=N\N1CCN(Cc2cccc3ccccc23)CC1)/c1ccco1	none
O=C(NC1CCCCC1)C(c1ccc(O)c(O)c1)N(C(=O)Cn1nnc2ccccc21)c1cccc(O)c1 (stereo not given)	PfM18AAP inh-1 86 | PfM18AAP inh-2 83 | CTSL1 counter inactive
O=C(/C=C/c1ccc(O)c(O)c1)NC(=O)c1ccccc1O	PfM18AAP inh-1 77.2 | PfM18AAP inh-2 62.3 | CTSL1 counter inactive
CC(=O)c1sc2nsc(SCCN3CCCC3)c2c1N	PfM18AAP inh-1 32 | PfM18AAP inh-2 inactive | CTSL1 counter inactive
COc1ccc(O)c(/C=N/NC(=O)CCC(=O)Nc2cccc(C)c2)c1	none
CC(=O)Oc1ccc(C(=O)OCC(=O)c2c(N)n(C)c(=O)n(C)c2=O)cc1OC(C)=O	PfM18AAP inh-1 42.5 | PfM18AAP inh-2 inactive | CTSL1 counter inactive
Cc1ccc(NS(=O)(=O)c2ccc(N3CCN(c4ccc(O)cc4)CC3)c([N+](=O)[O-])c2)c(C)c1	none
CC(C)c1ccc(S(=O)(=O)Nc2ccc(O)c(Sc3ncn[nH]3)c2)cc1	PfM18AAP inh-1 57.8 | PfM18AAP inh-2 30.8 | CTSL1 counter inactive
Cc1ccc(NC(=O)CC(C)N2CCCC2)cc1 (stereo not given)	none
NC(=O)/C(=C/c1ccco1)C(N)=S	PfM18AAP inh-1 42.1 | PfM18AAP inh-2 inactive | CTSL1 counter inactive
CCOC(=O)Cc1csc(SCC(=O)c2c(N)n(CC(C)C)c(=O)n(C)c2=O)n1	none
O=C(Nc1ccc2c(c1)OCCO2)NC1(C(F)(F)F)Oc2ccccc2O1	PfM18AAP inh-1 59.2 | PfM18AAP inh-2 inactive | CTSL1 counter inactive
NC(=O)c1cc(Cc2ccccc2)sc1NC(=O)c1ccco1	PfM18AAP inh-1 34.8 | PfM18AAP inh-2 inactive | CTSL1 counter inactive
Cc1[nH]c2ccccc2c1/C=N/Nc1ccc([N+](=O)[O-])cc1	PfM18AAP inh-1 34.4 (no result: A3G deaminase, APOBEC3A inh) | PfM18AAP inh-2 inactive | CTSL1 counter inactive
O=C(NCc1ccncc1)Nc1cccc([N+](=O)[O-])c1	none
Cc1nn(-c2ccccc2)c2nc(-c3cccs3)cc(C(=O)NN)c12	none
COc1ccc(C(=O)c2ccc(OC)c(OC)c2)cc1OC	none
O=C(NNC(=S)NC(=O)c1ccccc1[N+](=O)[O-])c1ccccc1	none
COc1ccc(NC(=O)NNC(=O)c2ccc3ccccc3c2O)cc1OC	PfM18AAP inh-1 38.8 | PfM18AAP inh-2 inactive | CTSL1 counter inactive
Nn1cnnc1N/N=C/c1ccc(Cl)cc1Cl	PfM18AAP inh-1 48.5 | PfM18AAP inh-2 inactive | CTSL1 counter inactive
Cc1ccc(C(c2sc3nc(C)nn3c2O)N2CCOCC2)cc1 (stereo not given)	none

Source: PubChem (several laboratories)
